# KCNQ1 block – inhibitors of human KCNQ1 channel, primary screen, cell-based, thallium flux, high-throughput. 310,000 compounds, 1.3% hits. B-score at 10 µM. CHO-K1 KCNQ1, FluxOR thallium flux fluorescence; hits give high values. Potassium voltage-gated channel subfamily KQT member 1 (Homo sapiens), P51787. AID 2642, 2010;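 active = compounds whose thallium flux B-score, printed positive for inhibition, exceeds three library SD while starting fluorescence stays within three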;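 note: channel opened by potassium depolarization with thallium stimulus after 20 min compound exposure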
# Kir21 inh – inhibitors of mouse Kir2.1 inward-rectifier potassium channel | B-score at 10 µM | Inward rectifier potassium channel 2 (Mus musculus), P35561 | 310,000 compounds, 0.85% hits | AID 1672, 2009 | HEK293-Kir2.1, FluxOR thallium flux fluorescence; hits give low values;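 active = fluorescence ratio B-score at or below minus 3 SD of library scores, with starting-brightness B-score within 2 SD, cut at about -4.2 in these data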;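 note: channel flux triggered by added potassium and thallium sulfate stimulus; B-score of peak minus minimum fluorescence over baseline after thallium stimulus; more negative B-score means stronger Kir2.1 block with less thallium influx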
# hERG protect – hERG rescue from dofetilide block, primary screen, cell-based, CHO-hERG, FluxOR thallium flux, dofetilide IC70. Voltage-gated inwardly rectifying potassium channel KCNH2 (Homo sapiens), Q12809. dofetilide IC70 present. activation (rescue from dofetilide block), less the hit threshold, % at 10 µM. 310,000 compounds, 0.51% hits;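 active = activation above the mean of controls blocked by dofetilide plus 5 SD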;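 note: thallium influx through hERG after potassium depolarization seen as dye fluorescence rise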
# KCNQ1 pot – potentiators or activators of KCNQ1 channel, primary screen, cell-based, thallium flux, high-throughput; CHO-K1 KCNQ1, thallium flux FluxOR fluorescence; hits give high values; AID 2648, 2010; Potassium voltage-gated channel subfamily KQT member 1 (Homo sapiens), P51787; B-score at 10 µM; 310,000 compounds, 0.35% hits;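 active = fluorescence ratio B-score, a plate-corrected score, at least three library SD, with initial intensity B-score within 5 SD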
#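 Test system: CHO-K1 cells stably expressing KCNQ1 / Medium: assay buffer / Also added: depolarizing K+/Tl+ stimulus, K2SO4 and Tl2SO4 each 12.5 mM in 5x stock / Incubation: 90 min dye loading and 20 min compound exposure, both at room temperature / Signal: thallium influx via FluxOR fluorescence, kinetic imaging / Evaluation: B score of baseline-normalized fluorescence ratio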
# KCNK3 inh – human KCNK3 channel inhibitors, primary screen, CHO cells, FluxOR thallium flux, B-score | Potassium channel subfamily K member 3 (Homo sapiens), O14649 | FluxOR fluorescence; hits give low values | B-score at 10 µM | 340,000 compounds, 0.84% hits;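 active = B-score under library mean minus 4 SD, starting fluorescence ratio at most library mean plus 5 SD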;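 note: more negative B-score means stronger inhibition of thallium flux through KCNK3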
# KCNK9 block – KCNK9 potassium channel inhibitors, primary screen, HEK293 cells, thallium flux; Potassium channel subfamily K member 9 (Homo sapiens), Q9NPC2; 310,000 compounds, 1.2% hits; FluxOR thallium flux fluorescence; hits give low values; AID 488922, 2010; B-score at 10 µM;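 active = ratio B-score over 3 SD below the library mean, with starting fluorescence within 5 SD of its mean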;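 note: negative B-score means less thallium flux so channel inhibition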
# KCNQ1 block val – KCNQ1 potassium channel inhibitors, confirmation, cell-based, Tl flux, duplicate; inhibition, % at 10 µM; shares compounds with KCNQ1 block; 1,600 compounds, 93% hits; KCNQ1 cell line, FluxOR thallium flux fluorescence;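 active = primary screen active, with duplicate mean exceeding buffer control mean plus 3 SD of buffer wells, cut at about 28% in these data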
# CHO Tl flux – thallium flux effects in parental CHO cells, counter-screen for KCNQ1 inhibitor project, cell-based, Tl flux | fluorescence ratio (Tl flux) at 10 µM | parental CHO-K1, FluxOR thallium flux fluorescence ratio; hits give low values; zero means no signal rise above baseline | 1,600 compounds, 21% hits | shares compounds with KCNQ1 block | AID 588366, 2011;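 active = mean of duplicate thallium-flux fluorescence ratios in parental host cells more than 5 SD below the buffer control mean, cut at about 0.38 in these data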;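 note: ratio is peak minus minimum fluorescence divided by baseline fluorescence; actives read low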
# KCNQ1 ephys val – KCNQ1 channel inhibitors, confirmation, orthogonal assay, cell-based, automated electrophysiology | shares compounds with KCNQ1 block | KCNQ1-CHO cells, automated patch clamp current | calls only at 10 µM | 490 compounds, 20% hits | AID 624120, 2012;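 active = KCNQ1 current drop exceeding 3 SD of negative control wells, seen in both duplicate runs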;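 note: steady state current during a 2 s step from -80 to +40 mV; negative values mean current inhibition and positive values mean potentiation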
# KCNQ2 spec – KCNQ2 channel inhibition, selectivity assay for KCNQ1 inhibitor project, cell-based. KCNQ2 cells, FluxOR thallium flux fluorescence. shares compounds with KCNQ1 block. 1,600 compounds, 71% hits. inhibition, % at 10 µM. AID 651746, 2012;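 active = mean percent inhibition of the KCNQ2 thallium signal more than 5 SD above the buffer-only control wells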;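 note: KCNQ2 expressed in CHO cells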
# KCNQ1 KCNE1 spec – KCNQ1/KCNE1 channel inhibition, selectivity assay for KCNQ1 inhibitor project, CHO-K1 cells, thallium flux, FluxOR; shares compounds with KCNQ1 block; FluxOR thallium flux fluorescence; inhibition, % at 10 µM; 1,600 compounds, 77% hits;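 active = mean percent inhibition of duplicate wells above the buffer-only control mean plus 3 SD of those controls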
# Target sequence (P51787 whole entry, looked up): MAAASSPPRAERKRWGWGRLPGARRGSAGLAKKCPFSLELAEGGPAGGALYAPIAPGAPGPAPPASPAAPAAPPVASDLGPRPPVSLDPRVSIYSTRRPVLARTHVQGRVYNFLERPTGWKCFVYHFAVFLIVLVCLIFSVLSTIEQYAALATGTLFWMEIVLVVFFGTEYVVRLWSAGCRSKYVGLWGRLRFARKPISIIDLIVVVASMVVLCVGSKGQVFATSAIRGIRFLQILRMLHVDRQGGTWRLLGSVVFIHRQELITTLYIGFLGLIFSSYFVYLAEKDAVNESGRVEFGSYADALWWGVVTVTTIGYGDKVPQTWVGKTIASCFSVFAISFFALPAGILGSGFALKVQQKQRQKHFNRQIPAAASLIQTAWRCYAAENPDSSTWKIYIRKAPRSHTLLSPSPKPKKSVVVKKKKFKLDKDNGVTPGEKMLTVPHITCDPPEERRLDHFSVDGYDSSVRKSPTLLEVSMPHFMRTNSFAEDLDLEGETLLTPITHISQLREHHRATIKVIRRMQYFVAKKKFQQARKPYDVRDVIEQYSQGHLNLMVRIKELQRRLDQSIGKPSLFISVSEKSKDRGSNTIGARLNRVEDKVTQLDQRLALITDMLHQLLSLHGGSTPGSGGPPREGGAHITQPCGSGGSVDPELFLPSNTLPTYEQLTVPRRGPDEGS
# Numbers stand for hits; n = inactive; x = no result given; + = active, no number. This is a sample that favours compounds with a hit; in the whole collection about 3.7% have one here.
SMILES,KCNQ1 block,Kir21 inh,hERG protect,KCNQ1 pot,KCNK3 inh,KCNK9 block,KCNQ1 block val,CHO Tl flux,KCNQ2 spec,KCNQ1 KCNE1 spec,others
C/C(=N/NC(=O)c1ccccc1)c1ccc(NC(=O)C(F)(F)F)cc1,n,n,n,n,n,n,x,x,x,x,
CCCN1C(=O)c2ccc(C(=O)Nc3ccccc3C(=O)O)cc2C1=O,n,n,n,n,n,n,x,x,x,x,
c1ccc(-c2nc(N3CCCCC3)nc3ccccc23)cc1,7,n,n,n,n,n,118,n,113%,174%,KCNQ1 ephys val=n
COc1ccc(Cl)cc1NC(=O)NC(C)C,n,n,n,n,n,n,x,x,x,x,
COc1ccc(CCNc2nc(C)nc3c2oc2ccccc23)cc1OC,10,n,n,n,n,n,120,n,123%,78%,KCNQ1 ephys val=n
O=C(Nc1ccccc1)Nc1nc(-c2ccc(F)c(F)c2)cs1,6,n,n,n,n,n,72.0,n,83.7%,81.5%,
COc1ccc(C)cc1Nc1n[n+](-c2ccccc2)c(-c2ccc(N(C)C)cc2)s1,15,n,n,n,n,-7.2,+,0.22,n,n,
O=C(CCc1ccccc1)c1c(O)cc(O)cc1O,10,n,n,n,n,n,123,0.37,102%,177%,
O=C(NC(=S)Nc1ccc2c(c1)OCCO2)c1ccccc1,n,n,n,n,n,n,x,x,x,x,
O=C(Cc1ccsc1)N1CCc2c([nH]c3ccccc23)C1c1ccccn1 (stereo not drawn),n,n,n,n,n,n,x,x,x,x,
CCn1c(=O)c(C(=O)Nc2ccc(C)cc2C)c(O)c2ccccc21,n,n,n,n,n,n,x,x,x,x,
CCCCSc1ccc2nc(-c3ccc(C#N)cc3)cn2c1,7,n,n,n,n,n,104,n,67%,92%,KCNQ1 ephys val=+
CC(C)(C)c1nc(NC(=O)Nc2ccccc2)sc1Br,7,n,n,n,n,n,92,n,n,69%,KCNQ1 ephys val=n
CN(C)CCOC1c2ccccc2CCc2ccc3ccccc3c21 (stereo not drawn),n,n,n,n,n,n,x,x,x,x,
O=C(CCc1ccccc1)Nc1cc(Cl)ccc1O,9,n,n,n,n,n,63,n,n,90%,
COc1ccc(C)cc1NC(=O)c1ccc2c(c1)OCO2,n,n,n,n,n,n,x,x,x,x,
CCOc1ccc(-n2cc(-c3ccccc3)c3c(N4CCOCC4)ncnc32)cc1,n,n,n,n,n,n,x,x,x,x,
O=C(CSCc1cccc(Cl)c1)NCc1ccc2c(c1)OCO2,n,n,n,n,n,n,x,x,x,x,
CC(=O)c1c(N2CCOCC2)nc2ccc(Br)cc2c1-c1ccccc1,10,n,n,n,n,n,100,n,119%,101%,KCNQ1 ephys val=n
